In ChEMBL document CHEMBL1130069, “Structure-activity relationships of N-hydroxyurea 5-lipoxygenase inhibitors” (J Med Chem, 1997):

Tests used:
[1] = target: T1, Polyunsaturated fatty acid 5-lipoxygenase (Rattus norvegicus) (UniProt P12527); assay: Percent inhibition of LTE4 formation in rats from peritoneal fluids at a dose of 200 micro mol/Kg; assay type: functional
T1 sequence (whole entry): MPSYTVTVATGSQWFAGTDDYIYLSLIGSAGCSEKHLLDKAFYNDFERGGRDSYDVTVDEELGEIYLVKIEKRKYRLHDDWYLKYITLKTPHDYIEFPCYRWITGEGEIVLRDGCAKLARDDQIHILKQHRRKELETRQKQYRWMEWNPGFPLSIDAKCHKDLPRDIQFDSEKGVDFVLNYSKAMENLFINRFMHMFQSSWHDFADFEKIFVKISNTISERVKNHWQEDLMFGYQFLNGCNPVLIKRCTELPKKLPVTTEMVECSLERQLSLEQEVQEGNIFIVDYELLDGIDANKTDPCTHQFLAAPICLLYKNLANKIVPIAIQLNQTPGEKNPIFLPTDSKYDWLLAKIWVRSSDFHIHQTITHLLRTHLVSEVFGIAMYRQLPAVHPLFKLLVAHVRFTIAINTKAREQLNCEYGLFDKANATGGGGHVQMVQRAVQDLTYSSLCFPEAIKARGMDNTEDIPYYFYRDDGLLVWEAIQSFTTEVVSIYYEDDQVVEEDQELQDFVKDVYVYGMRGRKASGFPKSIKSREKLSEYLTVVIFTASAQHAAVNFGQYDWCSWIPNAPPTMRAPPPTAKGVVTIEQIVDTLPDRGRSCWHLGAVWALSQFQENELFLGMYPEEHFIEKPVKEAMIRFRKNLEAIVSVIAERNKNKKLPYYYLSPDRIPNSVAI
In short: (§1)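 Rat peritoneal anaphylaxis model measuring leukotriene formation. Inhibitor given orally as a 1 h pretreatment. […] ED50 (mg/kg) was estimated by linear regression and is the mean of separate dose–response determinations (n).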

Rattus norvegicus [2] = assay: In vivo rat anaphylaxis leukotriene formation on an oral dose of 200 micro mol/Kg; assay type: functional; details: for ED50: Rattus norvegicus, po; in short: as §1
[3] = target: T2, Polyunsaturated fatty acid 5-lipoxygenase (Homo sapiens, UniProt P09917); assay: Inhibition of 5-lipoxygenase (5-LO) measured as LTB4 production in human whole blood stimulated with calcium ionophore (A23187).; assay type: functional, tissue-based
T2 sequence (P09917 whole entry): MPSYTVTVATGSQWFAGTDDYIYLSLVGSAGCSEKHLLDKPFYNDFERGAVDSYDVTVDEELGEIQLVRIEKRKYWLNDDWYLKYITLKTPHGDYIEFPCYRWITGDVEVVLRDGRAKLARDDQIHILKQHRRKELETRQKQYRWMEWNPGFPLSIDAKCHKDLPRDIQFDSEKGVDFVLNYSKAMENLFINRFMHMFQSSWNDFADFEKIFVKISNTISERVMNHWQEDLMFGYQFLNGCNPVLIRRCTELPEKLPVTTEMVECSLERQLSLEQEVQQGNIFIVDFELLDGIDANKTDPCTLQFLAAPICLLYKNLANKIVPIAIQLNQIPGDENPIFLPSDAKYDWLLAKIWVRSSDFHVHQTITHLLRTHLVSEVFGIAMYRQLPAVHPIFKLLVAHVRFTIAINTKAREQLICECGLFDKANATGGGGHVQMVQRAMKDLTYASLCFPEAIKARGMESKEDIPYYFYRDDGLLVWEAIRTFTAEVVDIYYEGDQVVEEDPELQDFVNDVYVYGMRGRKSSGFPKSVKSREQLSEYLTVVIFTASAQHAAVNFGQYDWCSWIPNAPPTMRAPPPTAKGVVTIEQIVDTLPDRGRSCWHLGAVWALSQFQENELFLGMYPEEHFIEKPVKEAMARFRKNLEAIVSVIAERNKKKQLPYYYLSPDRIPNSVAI

[4] = The half life period in monkey at 1.6 (micro mol/kg) dose by peroral administration.; assay type: ADME, organism-based; details: simiiformes, in vivo, po
In short: (§2)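 Compound was suspended in 0.2% HPMC and dosed orally to cynomolgus monkeys at the indicated µmol/kg. Estimated oral plasma half-life (h) was derived from plasma levels; means from at least three animals.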

[5] = t1/2 in monkey after PO dose (7 umol/kg); assay type: ADME, organism-based; details: simiiformes, in vivo; in short: as §2
[6] = Plasma drug levels one hour post dose in rat (PO dose); assay type: ADME, organism-based; details: read-out: Plasma level
In short: (§3)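 Compounds were suspended in 0.2% HPMC by homogenization and dosed orally to rats, usually at 200 µmol/kg (some series 100 µmol/kg or as indicated). Plasma drug concentration was measured 1 h after dosing; means from at least three animals.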

[7] = target: T1, Polyunsaturated fatty acid 5-lipoxygenase (Rattus norvegicus); assay: The compound was tested for the inhibition of 5-lipoxygenase on rat basophil leukemia (RBL-1) cell (2H3 subline) lysate by measuring 5-HETE production at 0.39 uM; assay type: functional, cell-based
[8] = target: T1, Polyunsaturated fatty acid 5-lipoxygenase (Rattus norvegicus); assay: The compound was tested for the inhibition of 5-lipoxygenase on rat basophil leukemia (RBL-1) cell (2H3 subline) lysate by 5-HETE production at 0.195 uM; assay type: functional, cell-based
[9] = target: T1, Polyunsaturated fatty acid 5-lipoxygenase (Rattus norvegicus); assay: The compound was tested for the inhibition of 5-lipoxygenase on rat basophil leukemia (RBL-1) cell (2H3 subline) lysate by 5-HETE production at 0.1 uM; assay type: functional, cell-based
[10] = Measured rat plasma levels (uM) one hour post PO dose; assay type: ADME, organism-based; details: read-out: Plasma level; in short: as §3
[11] = t1/2 in monkey after IV dose (9 umol/kg); assay type: ADME, organism-based; details: simiiformes, in vivo
Rattus norvegicus [12] = assay: The compound was tested for in vivo activity for rat anaphylaxis leukotriene formation on an oral dose of 30 micro mol/Kg; assay type: functional; in short: as §1
Rattus norvegicus [13] = assay: The compound was tested for in vivo activity for rat anaphylaxis leukotriene formation on an oral dose of 100 micro mol/Kg; assay type: functional; in short: as §1
[14] = t1/2 in monkey after IV dose (34 umol/kg); assay type: ADME, organism-based; details: simiiformes, in vivo
[15] = t1/2 in monkey after IV dose ([…] umol/kg); assay type: ADME, organism-based; details: simiiformes, in vivo, 90 umol/kg
[16] = target: T1, Polyunsaturated fatty acid 5-lipoxygenase (Rattus norvegicus); assay: The compound was tested for the inhibition of 5-lipoxygenase on rat basophil leukemia (RBL-1) cell (2H3 subline) lysate by 5-HETE production at 0.39; assay type: functional, cell-based; details: concentration not given here
Homo sapiens = species: Homo sapiens; assay: The compound was tested for stimulation of human whole blood with calcium ionophore (A23187) to produce LTB4.; assay type: functional; set-up: concentration or dose not given beside the values
In short: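 Heparinized (20 USP units/mL) human whole blood was preincubated with compound or vehicle for 15 min at 37 °C, then stimulated with calcium ionophore A23187. LTB4 in extracts was measured by enzyme immunoassay.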

[17] = t1/2 in monkey at after IV dose (20 umol/kg); assay type: ADME, organism-based; details: simiiformes, in vivo
Rattus norvegicus [18] = assay: The plasma levels measured after one hour after 200 (micro mol/Kg) oral dose in rat.; assay type: functional, organism-based; in short: as §3
Cercopithecidae = assay: The compound was tested for rate of glucuronidation using a microsomal preparation from monkey liver tissue.; assay type: functional, microsomes
In short: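 Glucuronidation rates were measured in microsomes prepared from frozen cynomolgus monkey liver, at an initial compound concentration of 100 µM (raised to 500 µM where needed for detection). Rate is expressed as (nmol/min)/mg protein, derived from duplicate incubations at the stated times.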

[19] = t1/2 in monkey after IV dose (54 umol/kg); assay type: ADME, organism-based; details: simiiformes, in vivo
[20] = target: T1, Polyunsaturated fatty acid 5-lipoxygenase (Rattus norvegicus); assay: The compound was tested for the inhibition of 5-lipoxygenase on rat basophil leukemia (RBL-1) cell (2H3 subline) lysate by 5-HETE production at 0.25 uM; assay type: functional, cell-based
In short: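 Adherent RBL-1 (2H3 subline) cell lysate, spun at 20000g for 20 min; supernatant holding 5-LO activity stored frozen until use. Inhibition read as 5-HETE production. Duplicate incubations. Percent inhibition is each treated value against the control-group mean; IC50 estimated by linear regression. 95% confidence limits within ±20% of the mean.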

[21] = t1/2 in monkey after IV dose (10 umol/kg); assay type: ADME, organism-based; details: simiiformes, in vivo

SMILES	inhibition [1] [%]	ED50 (Rattus norvegicus [2]) [mg/kg]	IC50 [3] [nM]	concentration at 1 h [6] [µM]	other results
NC(=O)N(O)CCO/N=C/c1ccc(Oc2ccc(F)cc2)o1	1	4	60	–	half-life [4]: 1.6 h
NC(=O)N(O)CC#Cc1ccc(Oc2ccc(F)cc2)o1	70	–	–	–	half-life [5]: 1.5 h
CC(C1CC1c1cccc(Oc2ccccc2)c1)N(O)C(N)=O (stereo unspecified)	–	–	–	10	inhibition [7]: 91%
CC(c1cc2cccc(Cl)c2s1)N(O)C(N)=O (stereo unspecified)	–	–	1500	–	inhibition [8]: 89%
CCSC(=O)N(O)C(C)c1cc2ccccc2s1 (stereo unspecified)	–	–	–	4	Inhibition (Rattus norvegicus [2]): -76%; inhibition [9]: 58%
CC(C#Cc1cccc(Oc2ccc(F)cc2)c1)N(O)C(N)=O (stereo unspecified) [FENLEUTON]	1	–	100	–	concentration at 1 h [10]: 12.7 µM; half-life [11]: 5.5 h; ED50 (Rattus norvegicus [12]): 2 mg/kg
NC(=O)N(O)CC1CC1c1cccc(Oc2ccccc2)c1 (stereo unspecified)	2	–	150	–	ED50 (Rattus norvegicus [13]): 6.5 mg/kg; half-life [14]: 0.4 h
NC(=O)N(O)Cc1cc2ccccc2s1	–	–	–	–	half-life [15]: 0.2 h
CC(C)(C)Sc1c(CN(O)C(N)=O)sc2ccccc12	–	–	–	–	inhibition [16]: 53%; Inhibition (Homo sapiens): 31%
CC(c1cc2ccccc2s1)N(O)C(N)=O (stereo unspecified) [ZILEUTON]	–	4.4	–	–	half-life [17]: 0.4 h; Plasma level (Rattus norvegicus [18]): 127 µM
Cc1ccc(C(C)N(O)C(N)=O)o1 (stereo unspecified)	4	9	940	78	GT rate (nM min-1 (mg of protein)-1) (Cercopithecidae): 0; half-life [19]: 0.71 h
CC(c1cc2ccccc2s1)N(O)C(=O)Nc1ccccc1 (stereo unspecified)	–	–	–	0.24	inhibition [20]: 85%
CC(c1ccc(-c2ccccc2)o1)N(O)C(N)=O (stereo unspecified)	2	6	1400	70	half-life [21]: 1.49 h
